Measured values from ChEMBL document CHEMBL5247578, “Effective synthesis of benzimidazoles-imidazo[1,2-a]pyrazine conjugates: A comparative study of mono-and bis-benzimidazoles for antitumor activity” (Eur J Med Chem, 2019).

Columns and labels:
[1] = tested on: HL-60; test: Antiproliferative activity against human HL-60 cells assessed as cell growth inhibition at 10 uM incubated for 48 hrs by sulforhodamine B assay relative to control; format: functional
How it was run: (§1)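 NCI-60 one-dose prescreen at 10^-5 M. Cells grown in RPMI 1640 with 5% FBS and 2 mM glutamine, preincubated 24 h, then exposed 48 h at 37 °C. Adherent lines TCA-fixed, SRB-stained, A515 read. Growth percent relative to time-zero and control; negative values mean cell kill.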

[2] = tested on: 786-0; test: Antiproliferative activity against human 786-0 cells assessed as cell growth inhibition at 10 uM incubated for 48 hrs by sulforhodamine B assay relative to control; format: functional
How it was run: (§2)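 Single-dose NCI-60 prescreen at 10^-5 M. Cells in RPMI 1640 with 5% FBS and 2 mM L-glutamine, seeded 5,000–40,000 cells/well with 24 h preincubation, then drug exposure for 48 h at 37 °C under 5% CO2. Growth read by SRB staining of TCA-fixed cells at 515 nm against time-zero and untreated controls. Negative growth values denote cell kill.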

[3] = tested on: NCI/ADR-RES; test: Antiproliferative activity against human NCI/ADR-RES cells assessed as cell growth inhibition at 10 uM incubated for 48 hrs by sulforhodamine B assay relative to control; format: functional
How it was run: (§3)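 NCI-60 single-dose screen at 10^-5 M. Cells grown in RPMI 1640 with 5% FBS and 2 mM L-glutamine, plated at 5,000–40,000 cells/well, and preincubated 24 h. Drug (DMSO stock) added and incubated 48 h at 37 °C, 5% CO2. Adherent cells fixed with cold TCA, stained with 0.4% SRB in 1% acetic acid, dye solubilized in 10 mM trizma base, A515 read. Percent growth taken against time-zero and untreated control.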

[4] = tested on: RXF 393; test: Antiproliferative activity against human RXF 393 cells assessed as cell growth inhibition at 10 uM incubated for 48 hrs by sulforhodamine B assay relative to control; format: functional; how it was run: as §3
[5] = tested on: KM12; test: Antiproliferative activity against human KM12 cells assessed as cell growth inhibition at 10 uM incubated for 48 hrs by sulforhodamine B assay relative to control; format: functional; how it was run: as §3
[6] = tested on: Hs-578T; test: Antiproliferative activity against human Hs-578T cells assessed as cell growth inhibition at 10 uM incubated for 48 hrs by sulforhodamine B assay relative to control; format: functional; how it was run: as §3
[7] = tested on: SN12C; test: Antiproliferative activity against human SN12C cells assessed as cell growth inhibition at 10 uM incubated for 48 hrs by sulforhodamine B assay relative to control; format: functional; how it was run: as §3
[8] = tested on: HOP-92; test: Antiproliferative activity against human HOP-92 cells assessed as cell growth inhibition at 10 uM incubated for 48 hrs by sulforhodamine B assay relative to control; format: functional; how it was run: as §1
[9] = tested on: CCRF-CEM; test: Antiproliferative activity against human CCRF-CEM cells assessed as cell growth inhibition at 10 uM incubated for 48 hrs by sulforhodamine B assay relative to control; format: functional; how it was run: as §2
[10] = tested on: SR; test: Antiproliferative activity against human SR cells assessed as cell growth inhibition at 10 uM incubated for 48 hrs by sulforhodamine B assay relative to control; format: functional; how it was run: as §3
[11] = tested on: MOLT-4; test: Antiproliferative activity against human MOLT-4 cells assessed as cell growth inhibition at 10 uM incubated for 48 hrs by sulforhodamine B assay relative to control; format: functional; how it was run: as §3
[12] = tested on: SW-620; test: Antiproliferative activity against human SW620 cells assessed as cell growth inhibition at 10 uM incubated for 48 hrs by sulforhodamine B assay relative to control; format: functional; how it was run: as §3
[13] = n-Octanol/phosphate buffer partition coefficient, logP of the compound at pH 7.4 incubated for 85 mins by shake-flask method; format: physicochemical
How it was run: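 Octanol–water partition by shake-flask: n-octanol with 0.15 M phosphate buffer pH 7.4 at 10:1 volumes. Buffer-phase absorbance read before mixing, then shaken 50 min and centrifuged at 2500 rpm for 35 min. Buffer absorbance read again; P = (Ai−Af)/Af × Vw/Vo.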

[14] = tested on: SNB-75; test: Antiproliferative activity against human SNB-75 cells assessed as cell growth inhibition at 10 uM incubated for 48 hrs by sulforhodamine B assay relative to control; format: functional; how it was run: as §3
[15] = tested on: HCT-15; test: Antiproliferative activity against human HCT-15 cells assessed as cell growth inhibition at 10 uM incubated for 48 hrs by sulforhodamine B assay relative to control; format: functional; how it was run: as §1
[16] = tested on: MDA-MB-231; test: Antiproliferative activity against human MDA-MB-231 cells assessed as cell growth inhibition at 10 uM incubated for 48 hrs by sulforhodamine B assay relative to control; format: functional; how it was run: as §3
[17] = tested on: UACC-62; test: Antiproliferative activity against human UACC-62 cells assessed as cell growth inhibition at 10 uM incubated for 48 hrs by sulforhodamine B assay relative to control; format: functional; how it was run: as §3
[18] = tested on: MDA-MB-468; test: Antiproliferative activity against human MDA-MB-468 cells assessed as cell growth inhibition at 10 uM incubated for 48 hrs by sulforhodamine B assay relative to control; format: functional; how it was run: as §3
[19] = tested on: OVCAR-5; test: Antiproliferative activity against human OVCAR-5 cells assessed as cell growth inhibition at 10 uM incubated for 48 hrs by sulforhodamine B assay relative to control; format: functional; how it was run: as §3
[20] = tested on: UO-31; test: Antiproliferative activity against human UO-31 cells assessed as cell growth inhibition at 10 uM incubated for 48 hrs by sulforhodamine B assay relative to control; format: functional; how it was run: as §3
[21] = tested on: SNB-19; test: Antiproliferative activity against human SNB-19 cells assessed as cell growth inhibition at 10 uM incubated for 48 hrs by sulforhodamine B assay relative to control; format: functional; how it was run: as §3
[22] = tested on: NCI-H522; test: Antiproliferative activity against human NCI-H522 cells assessed as cell growth inhibition at 10 uM incubated for 48 hrs by sulforhodamine B assay relative to control; format: functional; how it was run: as §3
[23] = tested on: OVCAR-8; test: Antiproliferative activity against human OVCAR-8 cells assessed as cell growth inhibition at 10 uM incubated for 48 hrs by sulforhodamine B assay relative to control; format: functional; how it was run: as §3
[24] = tested on: HCT-116; test: Antiproliferative activity against human HCT-116 cells assessed as cell growth inhibition at 10 uM incubated for 48 hrs by sulforhodamine B assay relative to control; format: functional; how it was run: as §1
[25] = tested on: NCI-H226; test: Antiproliferative activity against human NCI-H226 cells assessed as cell growth inhibition at 10 uM incubated for 48 hrs by sulforhodamine B assay relative to control; format: functional; how it was run: as §3
[26] = tested on: A498; test: Antiproliferative activity against human A498 cells assessed as cell growth inhibition at 10 uM incubated for 48 hrs by sulforhodamine B assay relative to control; format: functional; how it was run: as §2
[27] = tested on: EKVX; test: Antiproliferative activity against human EKVX cells assessed as cell growth inhibition at 10 uM incubated for 48 hrs by sulforhodamine B assay relative to control; format: functional; how it was run: as §1
[28] = tested on: SK-MEL-2; test: Antiproliferative activity against human SK-MEL-2 cells assessed as cell growth inhibition at 10 uM incubated for 48 hrs by sulforhodamine B assay relative to control; format: functional; how it was run: as §3
[29] = tested on: LOX IMVI; test: Antiproliferative activity against human LOX IMVI cells assessed as cell growth inhibition at 10 uM incubated for 48 hrs by sulforhodamine B assay relative to control; format: functional; how it was run: as §3
[30] = tested on: U-251; test: Antiproliferative activity against human U-251 cells assessed as cell growth inhibition at 10 uM incubated for 48 hrs by sulforhodamine B assay relative to control; format: functional; how it was run: as §3
[31] = tested on: ACHN; test: Antiproliferative activity against human ACHN cells assessed as cell growth inhibition at 10 uM incubated for 48 hrs by sulforhodamine B assay relative to control; format: functional; how it was run: as §2

Structure (SMILES) | inhibition at 10 µM [1] [%] | inhibition at 10 µM [2] [%] | inhibition at 10 µM [3] [%] | inhibition at 10 µM [4] [%] | inhibition at 10 µM [5] [%] | inhibition at 10 µM [6] [%] | inhibition at 10 µM [7] [%] | inhibition at 10 µM [8] [%] | inhibition at 10 µM [10] [%] | inhibition at 10 µM [11] [%] | inhibition at 10 µM [12] [%] | logD at 1.417 h [13] | inhibition at 10 µM [14] [%] | inhibition at 10 µM [15] [%] | inhibition at 10 µM [16] [%] | inhibition at 10 µM [17] [%] | inhibition at 10 µM [18] [%] | inhibition at 10 µM [19] [%] | inhibition at 10 µM [20] [%] | inhibition at 10 µM [21] [%] | also measured
COc1ccc(-c2cn3ccnc3c(-c3ccc4ncn(C5CCCCC5)c4c3)n2)cc1 | 98.6 | 83.2 | 87.2 | -8.48 | 83.2 | 80 | 63.6 | 52.3 | 91.7 | 82.8 | 77.8 | 1.41 | -26.3 | 78.8 | 71.1 | 65.2 | 97.4 | 58.8 | 61.5 | 68.4 | inhibition at 10 µM [9]: 93.3%; inhibition at 10 µM [22]: -20.9%; inhibition at 10 µM [23]: 71.2%; inhibition at 10 µM [24]: 91.3%; inhibition at 10 µM [25]: 35.9%; inhibition at 10 µM [26]: -12.3%; inhibition at 10 µM [27]: 56.6%; inhibition at 10 µM [28]: 94.3%; inhibition at 10 µM [29]: 69.6%; inhibition at 10 µM [30]: 80.9%; inhibition at 10 µM [31]: 61%
c1ccc(-c2cn3ccnc3c(-c3ccc4ncn(C5CCCCC5)c4c3)n2)cc1 | 67.1 | 36.8 | 50.5 | 45 | 49 | 23.8 | 28.8 | 53.7 | 59.8 | 67.7 | 9.15 | 1.74 | 44.4 | 51.6 | 41.5 | 65.7 | 54.4 | 7.87 | 55.1 | 22.9 | inhibition at 10 µM [9]: 81.2%; inhibition at 10 µM [22]: 58.1%; inhibition at 10 µM [23]: 63.9%; inhibition at 10 µM [24]: 59.5%; inhibition at 10 µM [25]: 33.9%; inhibition at 10 µM [26]: 26.1%; inhibition at 10 µM [27]: 24.2%; inhibition at 10 µM [28]: 16.5%; inhibition at 10 µM [29]: 39.6%; inhibition at 10 µM [30]: 37.3%; inhibition at 10 µM [31]: 35.9%
COc1ccccc1-c1cn2ccnc2c(-c2ccc3ncn(C4CCCCC4)c3c2)n1 | 14.6 | 12.3 | 0.06 | 0.95 | 3.58 | 15.8 | 7.73 | 47.8 | 26.3 | 22.4 | 3.4 | 1.72 | 35 | 33.6 | 15.9 | 25.1 | 14.6 | 6.61 | 24 | 11.1 | inhibition at 10 µM [9]: 17.4%; inhibition at 10 µM [22]: 22.2%; inhibition at 10 µM [23]: 8.78%; inhibition at 10 µM [24]: 28.3%; inhibition at 10 µM [25]: 25.7%; inhibition at 10 µM [26]: 13.9%; inhibition at 10 µM [27]: 13.3%; inhibition at 10 µM [28]: 12.1%; inhibition at 10 µM [29]: 5.13%; inhibition at 10 µM [30]: 21%; inhibition at 10 µM [31]: 4.48%
Brc1ccc(-c2cn3ccnc3c(-c3ccc4ncn(C5CCCCC5)c4c3)n2)cc1 | 23.2 | 18 | 30.5 | 34 | 23.3 | 24.5 | 18.4 | 34.1 | 60.6 | 20.4 | 21.9 | 1.73 | 34.5 | 35.8 | 22.8 | 46.9 | 33.7 | 8.95 | 42.9 | 18.3 | inhibition at 10 µM [22]: 35.5%; inhibition at 10 µM [23]: 13.2%; inhibition at 10 µM [24]: 31.2%; inhibition at 10 µM [25]: 23.3%; inhibition at 10 µM [26]: 20.7%; inhibition at 10 µM [27]: 16.2%; inhibition at 10 µM [28]: 24.1%; inhibition at 10 µM [29]: 30.7%; inhibition at 10 µM [30]: 23.7%; inhibition at 10 µM [31]: 21.4%
